This passage reports MIC results from ChEMBL document CHEMBL1130007, “Carbocyclic oxetanocins lacking the C-3' methylene” (1997).

In brackets after ≈: the same amount, converted by molar mass.

Assay type in all cases: functional
The subject of test [1] is E6SM. Put plainly: Minimum inhibitory conc. for 50% inhibition of HSV-1 (KOS) virus induced cytopathicity in E6SM cells. The note with it: Homo sapiens. Background: Cytopathic effects are the visible damage that an infection or toxin causes in cultured cells.
Test [2] relates to HEL. Kind of test: Minimum inhibitory conc. for 50% inhibition of growth in HEL cells. The settings on record: Homo sapiens. The gist of the method: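 HEL cell cytotoxicity was measured as inhibition of normal cell growth. The value is the concentration inhibiting growth by 50%.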
Test [3] relates to E6SM. Kind of test: Minimum inhibitory conc. for 50% inhibition of alteration of morphology in E6SM cells. The note with it: Homo sapiens. In outline: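 Toxicity in E6SM, HeLa or Vero cultures was judged by microscopically visible alteration of normal cell morphology. The value is the concentration producing this alteration (50%).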
In test [4] the test system is E6SM. Kind of test: Minimum inhibitory conc. for 50% inhibition of vaccinia virus induced cytopathicity in E6SM cells. The note with it: Homo sapiens.
The test system of test [5] is E6SM. Kind of test: Minimum inhibitory conc. for 50% inhibition of TK HSV-1 (B2006) virus induced cytopathicity in E6SM cells. The settings on record: Homo sapiens. The gist of the method:
(§1)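 Confluent E6SM or Vero monolayers were infected with 100 CCID50 of virus and allowed 1 h of adsorption. Residual virus was then removed. Cultures were incubated with compound in serial dilutions (400, 200, 100, ... µg/mL). Cytopathicity was scored when it was complete in the untreated infected controls.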

For test [6], the system named is E6SM. Kind of test: Minimum inhibitory conc. for 50% inhibition of vesicular stomatitis virus induced cytopathicity in E6SM cells. The note with it: Homo sapiens.
For test [7], the system named is E6SM. Kind of test: Minimum inhibitory conc. for 50% inhibition of HSV-2 (G) virus induced cytopathicity in E6SM cells. The note with it: Homo sapiens. The gist of the method: as §1
Test [8] has as its system E6SM. Put plainly: Minimum inhibitory conc. for 50% inhibition of HSV-1 (F) virus induced cytopathicity in E6SM cells. The note with it: Homo sapiens. The gist of the method:
as §1

Test [9] deals with HEL. Kind of test: Minimum inhibitory conc. for 50% inhibition of VZV (YS) virus plaque formation in HEL cells. The settings on record: Homo sapiens.
Test [10] has as its system HEL. Kind of test: Minimum inhibitory conc. for 50% inhibition of TK VZV (07/1) virus plaque formation in HEL cells. The note with it: Homo sapiens.
Test [11] relates to E6SM. Put plainly: Minimum inhibitory conc. for 50% inhibition of HSV-2 (196) virus induced cytopathicity in E6SM cells. The settings on record: Homo sapiens. The gist of the method:
as §1

The test system of test [12] is HEL. Kind of test: Minimum inhibitory conc. for 50% inhibition of TK-VZV (YS/R) virus plaque formation in HEL cells. The note with it: Homo sapiens.
The test system of test [13] is HEL. Kind of test: Minimum inhibitory conc. for 50% inhibition of VZV (OKA) virus plaque formation in HEL cells. The settings on record: Homo sapiens.
Test [14] deals with E6SM. Kind of test: Minimum inhibitory conc. for 50% inhibition of HSV-2 (Lyons) virus induced cytopathicity in E6SM cells. The settings on record: Homo sapiens. The gist of the method:
as §1

Test [15] concerns E6SM. Kind of test: Minimum inhibitory conc. for 50% inhibition of HSV-1 (McIntyre) virus induced cytopathicity in E6SM cells. The note with it: Homo sapiens.
Test [16] relates to HEL. Put plainly: Minimum inhibitory conc. for 50% inhibition of CMV (AD-169) virus plaque formation in HEL cells. The settings on record: Homo sapiens. In outline:
(§2)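 HEL cell cultures were inoculated with 100 CCID50 of virus and allowed 1 h of adsorption. Residual virus was then removed. Cultures were incubated with compound at graded concentrations (400, 200, 100, ... µg/mL). Read-out was virus plaque formation, scored when the infected controls were fully affected. The value is the concentration reducing plaque formation by 50%.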

Test [17] deals with HEL. Kind of test: Minimum inhibitory conc. for 50% inhibition of CMV (Davis) virus plaque formation in HEL cells. The settings on record: Homo sapiens. In outline: as §2
Test [18] concerns HeLa. Put plainly: Minimum inhibitory conc. for 50% inhibition of morphology […] in HeLa cells. The note with it: Homo sapiens.
The subject of test [19] is Vero. Kind of test: Minimum inhibitory conc. for 50% inhibition of Reo-1 virus induced cytopathicity in Vero cells. The note with it: Chlorocebus sabaeus. In outline: as §1
The subject of test [20] is Vero. Put plainly: Minimum inhibitory conc. for 50% inhibition of Parainfluenza-3 virus induced cytopathicity in Vero cells. The settings on record: Chlorocebus sabaeus. The gist of the method: as §1
The subject of test [21] is Vero. Put plainly: Minimum inhibitory conc. for 50% inhibition of forest virus induced cytopathicity in Vero cells. The note with it: Chlorocebus sabaeus. In outline:
as §1

The subject of test [22] is HeLa. Kind of test: Minimum inhibitory conc. for 50% inhibition of vesicular stomatitis virus induced cytopathicity in HeLa cells. The settings on record: Homo sapiens.
The test system of test [23] is HeLa. Put plainly: Minimum inhibitory conc. for 50% inhibition of coxsackie B4 virus induced cytopathicity in HeLa cells. The settings on record: Homo sapiens.
Test [24] deals with Vero. Kind of test: Minimum inhibitory conc. for 50% inhibition of Sindbis virus induced cytopathicity in Vero cells. The note with it: Chlorocebus sabaeus. In outline: as §1
Test [25] has as its system HeLa. Put plainly: Minimum inhibitory conc. for 50% inhibition of Polio-1 virus induced cytopathicity in HeLa cells. The note with it: Homo sapiens.
Test [26] concerns Vero. Kind of test: Minimum inhibitory conc. for 50% inhibition of alteration of morphology in Vero cells. The note with it: Chlorocebus sabaeus.

For `Nc1nc2c(ncn2COCCO)c(=O)[nH]1` [ACYCLOVIR], the MIC is 0.04 µg/mL (≈ 0.178 µM) in [1]; above 200 µg/mL in test [2]; 400 µg/mL (≈ 1780 µM) in test [3]; above 200 µg/mL in test [4]; 70 µg/mL (≈ 311 µM) in test [5]; above 200 µg/mL in test [6]. For the same compound, the MIC in test [7] was 0.07 µg/mL (≈ 0.311 µM).
For `O=c1[nH]c(=O)n([C@H]2C[C@H](O)[C@@H](CO)O2)cc1/C=C/Br` [BRIVUDINE], the MIC in [1] is 0.004 µg/mL (≈ 0.012 µM); in test [8], 0.01 µg/mL (≈ 0.03 µM); in test [9] it was 2 ng/mL (≈ 0.006 µM); in test [10], 5 µg/mL (≈ 15 µM); in [11] it was above 200 µg/mL; in test [2], 150 µg/mL (≈ 450 µM). The MIC in test [3] is above 400 µg/mL; in test [4], 0.07 µg/mL (≈ 0.21 µM); in [5] it was 7 µg/mL (≈ 21 µM); in test [12] it was above 50 µg/mL; in [13] it was 0.8 ng/mL (≈ 0.0024 µM); in test [14], 100 µg/mL (≈ 300 µM). Further, the MIC in test [15] was 7 ng/mL (≈ 0.021 µM); in [6], above 200 µg/mL; in test [7] it was above 200 µg/mL.
As to `Nc1ccn(C[C@@H](CO)OCP(=O)(O)O)c(=O)n1.O.O` [CIDOFOVIR], the values for the MIC in test [16] and in [17] were 0.06 µg/mL and 0.07 µg/mL, respectively.
For the compound `Nc1nc2c(ncn2COC(CO)CO)c(=O)[nH]1` [GANCICLOVIR], the MIC was found to be 1.5 µg/mL (≈ 5.88 µM) in test [16] and 0.13 µg/mL (≈ 0.509 µM) in [17].
Consider `NC(=O)c1ncn([C@@H]2O[C@H](CO)[C@@H](O)[C@H]2O)n1` [RIBAVIRIN], for which the MIC was above 200 µg/mL in [18]; 70 µg/mL (≈ 287 µM) in test [19]; 70 µg/mL (≈ 287 µM) in test [20]; 300 µg/mL (≈ 1230 µM) in [21]; 4 µg/mL (≈ 16.4 µM) in test [22]; 70 µg/mL (≈ 287 µM) in [23]. Moreover, the MIC in test [24] is 150 µg/mL (≈ 614 µM); in test [25], 70 µg/mL (≈ 287 µM); in [26], above 400 µg/mL.
